# hK5 inh = blocks human kallikrein 5 protease activity; Q9Y337; recombinant hK5, fluorogenic AMC substrate cleavage; inhibition, % at 5 µM; actives 0.59% (n = 210,000);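 active = inhibition of 40% or more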;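 also: 0% = enzyme controls without compound and 100% = no-enzyme blanks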
# FXIIa inh = blocks human coagulation factor XIIa protease activity. inhibition, % at 5 µM. purified FXIIa, Boc-QGR-AMC fluorogenic substrate, 2 h. actives 0.3% (n = 220,000). P00748; in the data active = inhibition above about 40%;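 also: 0% = enzyme with no compound and 100% = blank without enzyme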
# Furin inhibitor = blocks human furin protease activity. inhibition, % at 20 µM or 30 µM. P09958. purified furin, fluorogenic substrate cleavage. actives 0.061% (n = 220,000); in the data active = inhibition above about 25%
# Target sequence (P09958 108-714 limits assumed): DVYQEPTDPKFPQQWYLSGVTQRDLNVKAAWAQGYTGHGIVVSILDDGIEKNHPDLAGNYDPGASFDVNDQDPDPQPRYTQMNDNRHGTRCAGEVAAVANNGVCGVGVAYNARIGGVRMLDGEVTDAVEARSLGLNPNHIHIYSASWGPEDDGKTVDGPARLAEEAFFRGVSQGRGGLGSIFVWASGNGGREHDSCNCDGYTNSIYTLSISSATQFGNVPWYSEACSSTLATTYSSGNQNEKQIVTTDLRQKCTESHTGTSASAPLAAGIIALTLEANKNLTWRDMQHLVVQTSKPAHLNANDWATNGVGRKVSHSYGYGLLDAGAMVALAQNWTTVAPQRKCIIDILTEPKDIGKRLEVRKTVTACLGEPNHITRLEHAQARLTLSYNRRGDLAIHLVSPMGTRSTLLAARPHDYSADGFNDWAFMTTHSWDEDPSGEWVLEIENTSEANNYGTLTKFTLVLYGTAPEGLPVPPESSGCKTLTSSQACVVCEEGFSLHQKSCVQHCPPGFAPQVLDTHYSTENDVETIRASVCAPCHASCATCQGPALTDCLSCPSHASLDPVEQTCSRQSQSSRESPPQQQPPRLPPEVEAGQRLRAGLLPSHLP
# Thrombin inh = thrombin (human) inhibition; P00734; alpha-thrombin, Boc-VPR-AMC fluorogenic substrate cleavage; inhibition, % at 5 µM; actives 0.26% (n = 220,000); AID 1046;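 active = inhibition at or above 40%; inactive = inhibition below 40%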;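 also: 0% = enzyme with no compound and 100% = wells without enzyme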
#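 System: human alpha-thrombin protein; Compound dosing: one concentration per compound, 5 µM, with 0.2% DMSO; Timing: reaction at room temperature; Technique: AMC fluorescence, 355/460 nm; Controls: enzyme without compound as high, wells lacking enzyme as low.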
# FXIa inh = inhibitors of human coagulation factor XIa; purified FXIa, Boc-Glu-Ala-Arg-AMC fluorogenic substrate; inhibition, % at 5 µM; actives 0.14% (n = 220,000); AID 798;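 active = inhibition of at least 40%; inactive = inhibition below 40%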;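 also: fluorescence of freed AMC excited at 355 nm; 0% = enzyme without compound and 100% = no enzyme blank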
# * = called active by the depositor; · = not tested or not shown. A selection: hits, their analogues and other compounds. The true share with any hit is near 1.1%.
SMILES,hK5 inh,FXIIa inh,Furin inhibitor,Thrombin inh,FXIa inh
CC(C)C1Cc2c(C#N)c(N)n(C)c(=S)c2CO1 (stereo not drawn),53*,17,-5,18,6
Cn1cnnc1SCCCN1C(=O)c2cccc3cccc(c23)C1=O,·,6,-11,-1,1
CCN(CC)S(=O)(=O)c1ccc(N2CCOCC2)c(NC(=O)Cc2cccc3ccccc23)c1,-7,5,-7,-16,2
COC(=O)c1ccccc1NC(=O)C1CC(=O)N(c2ccc(F)cc2)C1 (stereo not drawn),89*,29,9,50*,9
Cc1cc(O)c(C(C)C)cc1NC(=O)Nc1cccc2ccccc12,-7,4,-29,-7,3
COCCOC(=O)C(C#N)c1nc2ccccc2nc1N1CCN(Cc2ccccc2)CC1 (stereo not drawn),4,9,-4,-4,2
CCN(CC)C(=N)/C(C#N)=N/Nc1ccc(C)cc1,42*,2,-4,-7,-11
O=C(Cc1ccc([N+](=O)[O-])cc1)Nc1ccc(Cl)cc1,2,4,-25,-17,-3
c1cncc(-c2nc3ccccc3o2)c1,-13,-8,-8,0,-8
Cc1ccc2c(c1)NC(=O)C(CC(=O)NCCCN1CCCCC1C)O2 (stereo not drawn),47*,12,-34,13,3
O=C(O)/C=C/c1ccc(-n2ccnc2)cc1,-9,9,-13,0,5
Cc1c(Cl)cnc(NC(=O)COC(=O)CCC(=O)c2cccs2)c1Cl,-7,6,-11,55*,14
COC(=O)c1ccccc1NC(=O)C1CC(=O)N(C2CCCCC2)C1 (stereo not drawn),64*,14,-15,28,1
O=C(Nc1sc2c(c1C(=O)O)CCCC2)c1cccs1,2,10,-26,9,13
COC(=O)c1ccc(NC(=O)COc2ccc(S(=O)(=O)NC(C)C)cc2)cc1,52*,16,-15,11,1
CC(=O)NC1C(=O)N(C)c2ccc(Br)cc21 (stereo not drawn),45*,21,-24,15,16
CC(C)(CO)N=Cc1c(O)[nH]c2ccccc12,48*,17,-6,1,4
COc1ccc(CN2C(=O)c3ccccc3C2C(=O)NCCc2ccccc2)c(OC)c1 (stereo not drawn),-2,4,-9,-17,-6
COc1ccc(/C=N/NC(=O)c2sc3nc(C)cc(C)c3c2N)cc1,48*,87*,0,42*,27
O=C(NC(=S)Nc1ccc(S(=O)(=O)Nc2nccs2)cc1)c1ccccc1,-3,-2,-1,-6,-12
CCc1cc2c(SCC(=O)N(C)C3CCS(=O)(=O)C3)ncnc2s1 (stereo not drawn),37,23,2,19,51*
CC(C)CCN(C(=O)COc1ccc(C#N)cc1)c1c(N)n(Cc2ccccc2)c(=O)[nH]c1=O,·,6,-18,-2,1
Cc1cccc(/N=C/c2c(O)[nH]c3ccccc23)n1,15,14,-3,8,9
CC(=O)N1C(=O)/C(=C2\SC(=S)N(c3c(C)n(C)n(-c4ccccc4)c3=O)C2=O)c2ccccc21,10,6,-5,50*,-6
CC1=C/C(=N\NC(=S)Nc2cccnc2)CC(C)(C)C1,13,22,-2,4,40*
SMILES,hK5 inh,FXIIa inh,Furin inhibitor,Thrombin inh,FXIa inh
CSCCC(NS(=O)(=O)c1ccccc1F)C(=O)OCc1ccccc1Cl (stereo not drawn),-14,5,2,0,-4
O=C(c1ccc(N2C(=O)C3C4c5ccccc5C(c5ccccc54)C3C2=O)cc1)N1CCOCC1 (stereo not drawn),-17,0,-21,-8,0
COC(=O)c1[nH]c2ccccc2c1NC(=O)CN1CCC(C(N)=O)(N2CCCCC2)CC1,2,1,28*,2,4
CC1(C)Oc2ccc(C(=O)NC3CCCC3)cc2N(CC(=O)NC2CCCC2)C1=O,10,64*,-12,1,20
O=C(CCc1ccccc1)c1nnc(-c2ccccc2)o1,1,6,-18,0,-1
O=C(COC(=O)CCc1nc2ccccc2c(=O)[nH]1)Nc1ccc(Cl)cn1,43*,40,-8,16,105*
O=C(NCCCN1CCCC1=O)c1ccc(Cl)c(Cl)c1,-1,5,-25,-14,-1
COc1ccc(N2C(=O)CC(Nc3cccc([N+](=O)[O-])c3)C2=O)cc1 (stereo not drawn),42*,44*,-3,17,18
O=C1NC[C@H](Cc2ccccc2)N(CC2CCCCC2)C1=O,0,4,-17,-3,-1

# Screening data (PubChem)
